Rows were chosen to be rich in hits. Some 1% of all compounds tested hit in one or more screens of this group.
LYPLA2 inh – counter-screen for PME1 inhibitors: inhibitors of human LYPLA2. recombinant LYPLA2, FP-Rh probe fluorescence polarization. inhibition, % at 5.9 µM. 320,000 compounds, 0.38% hits;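 active means inhibition above the screen-wide mean plus 3 SD, limit set per campaign, cut at about 26% in these data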;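 further: 0% = LYPLA2 with DMSO and 100% = wells lacking LYPLA2 enzyme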
LYPLA1 counter – counter-screen for PME1 inhibitors: inhibitors of human LYPLA1. O75608. recombinant LYPLA1, FP-Rh probe fluorescence polarization. inhibition, % at 5.9 µM. 320,000 compounds, 0.16% hits. AID 2174;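 active means inhibition above the mean of all tested compounds plus 3 SD, set per campaign, cut at about 14% in these data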;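 further: inhibitors block serine hydrolase probe labeling of LYPLA1 so polarization falls; 0% = enzyme with DMSO and 100% = wells lacking LYPLA1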
proCasp3 act – activators of human procaspase-3. recombinant procaspase-3 D3A, Ac-DEVD-pNA absorbance 405 nm. activation, % at 8.5 µM. 330,000 compounds, 0.11% hits. AID 463141;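 active means activation above the mean of all tested compounds plus 3 SD, cut at about 21% in these data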;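 further: 0% = DMSO alone and 100% = DMSO wells spiked with extra 5 µM PC-3 D3A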
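Compound: 8.5 µM single point, 0.8% DMSO / Material: Autoprocessing-dead procaspase-3 D3A mutant enzyme / Timing: 1 h preincubation plus 2 h reaction at 25 °C / Medium: Zinc-free HEPES/NaCl buffer with 0.01% Triton X-100 at pH 7.4 / Technique: 405 nm absorbance of p-nitroaniline, reads at 0 and 120 min / Repeats: one well per compound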
PREPL inh – inhibits the human prolyl oligopeptidase-like enzyme. 320,000 compounds, 0.68% hits. Q4J6C6. recombinant PREPL, fluorescence polarization activity-based probe. inhibition, % at 5.96 µM;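 further: 0% = enzyme with DMSO and 100% = wells lacking enzyme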
proCasp7 act – activates human procaspase-7, counter-screen for procaspase-3 activators; P55210; recombinant procaspase-7, Ac-DEVD-pNA absorbance 405 nm; D23A/D198A/D206A triple mutant, cannot self-cleave; scale: DMSO 0, 5 µM enzyme 100; 330,000 compounds, 0.093% hits; activation, % at 8.5 µM;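 active means percent activation above the screen-wide mean plus 3 SD, cut at about 25% in these data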
Target sequence (P55210 whole entry D23A/D198A/D206A): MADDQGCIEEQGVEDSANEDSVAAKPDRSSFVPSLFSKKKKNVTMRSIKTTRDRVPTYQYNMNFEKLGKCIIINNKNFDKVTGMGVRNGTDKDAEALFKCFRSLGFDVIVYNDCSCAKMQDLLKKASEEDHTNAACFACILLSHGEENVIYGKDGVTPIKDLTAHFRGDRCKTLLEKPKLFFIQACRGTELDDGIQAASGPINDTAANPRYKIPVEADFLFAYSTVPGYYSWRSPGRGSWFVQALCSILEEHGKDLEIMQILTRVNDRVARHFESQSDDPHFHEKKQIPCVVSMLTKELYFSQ
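Assay system – Uncleavable procaspase-7 mutant enzyme · Quantity – 2 µM procaspase-7 mutant as dispensed · Times – 1 h preincubation, 2 h reaction · Dosing – single nominal 8.5 µM compound dose, 0.8% DMSO final · Buffer or medium – Zinc-free 50 mM HEPES buffer, pH 7.4, with NaCl and Triton X-100 · Detection – Epi-absorbance of released pNA at 405 nm, two timepoints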
PREPL confirm – human PREPL inhibition, confirmation. inhibition, % at 5.96 µM. shares compounds with PREPL inh. recombinant PREPL, fluorescence polarization activity probe. 2,000 compounds, 67% hits;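 further: 0% = protein with DMSO and 100% = wells lacking protein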
* hit, by the source's call; nt = not tested or not shown; ! = not active in a repeat. Unless noted, no stated cut-off is given here; in the data, active means inhibition above about 43%; inactive means the rest.

SMILES	LYPLA2 inh	LYPLA1 counter	proCasp3 act	PREPL inh	proCasp7 act	PREPL confirm
Cc1ccc(-n2nc3cc(C)c(N)cc3n2)cc1	-9	-5	9	19	12	nt
CCN(CC)CCN1c2ccccc2Sc2ccc3ccccc3c21	4	-1	-12	46*	-2	37
Cc1ccc(NC(=O)c2nc[nH]c2C(=O)N(C)Cc2ccccc2)cc1	0	-2	-4	4	1	nt
Cc1nc(-c2ccc(O)c(O)c2)cs1	7	1	-23	46*	-28	2
COc1ccc(-c2nnc(SCC(=O)NNC(=O)c3ccc(C)cc3)o2)cc1	-8	-4	3	0	5	nt
COc1ccc(/C=N/NC(=O)c2ccc(C)cc2)cc1CN1CCN(c2ccc(F)cc2)CC1	-8	-7	-2	-3	-3	nt
C#CCOCCOCCOCCNc1nc(N2CCN(C(=O)[C@H](CCCCN)n3cc([C@@H](N)CC(C)C)nn3)CC2)nc(N2CCN(C(=O)[C@H](Cc3cc4ccccc4[nH]3)n3cc([C@@H](N)Cc4ccc(O)cc4)nn3)CC2)n1	-3	0	5	49*	-11	52*
COc1ccc(/C=N\NC(=O)c2cc(O)c(O)c(O)c2)cc1CN1CCN(c2ccc(F)cc2)CC1	-18	-19	-21	54*	-22	20
CCCCCCCCCCCCCCCC[n+]1cccc(C(=O)N(CC)CC)c1	10	4	-2	50*	8	51*
C/C(CC(=O)Nc1cccc(C(F)(F)F)c1)=N\NC(=O)c1ccncc1	3	3	-3	4	-1	nt
CC(C)C(NC(=O)c1ccc(Cl)cc1Cl)C(=O)N1CCC1 (stereo not given)	nt	nt	-2	12	0	nt
CC(C)[C@H](NC(=O)c1ccc([N+](=O)[O-])cc1Cl)C(=O)N1CCN(C/C=C/c2ccccc2)CC1	nt	nt	6	47*	-7	39
C#CCOCCOCCOCCNc1nc(N2CCN(C(=O)C(Cc3cc4ccccc4[nH]3)n3cc(C(N)C(C)CC)nn3)CC2)nc(N2CCN(C(=O)C(Cc3cc4ccccc4[nH]3)n3cc(C(N)C(C)CC)nn3)CC2)n1 (stereo not given)	0	-3	3	50*	-4	62*
CCCCOc1ccc(C2C3CN(C(=O)OCC)CC=C3C(C#N)=C(N)C2(C#N)C#N)cc1OC (stereo not given)	-9	-8	14	11	-2	nt
O=C(NC1CCCN(CCc2ccccc2)C1)c1c(F)cccc1F (stereo not given)	5	2	3	-13	7	nt
CCOc1ccc(-c2c(=O)n(OCc3ccccn3)c3ccccc3[n+]2[O-])cc1	24	1	-2	68*	12	50*
Cn1c(=O)c2c(ncn2CCC(=O)N/N=C/c2ccccc2)n(C)c1=O	1	2	-14	15	3	nt
Cc1ccccc1OCC(O)Cn1c(=N)n(CCN2CCOCC2)c2ccccc21 (stereo not given)	2	3	11	56*	2	45*!
Cc1onc(-c2c(Cl)cccc2Cl)c1C(=O)N1CCc2ccccc21	-3	-5	10	0	-1	nt
CCOC(=O)[C@H]1O[C@@H]1C(=O)N[C@@H](CC(C)C)C(=O)NCCC(C)C	3	-3	12	4	-7	nt
COc1ccccc1/C=C/CN1CCC(Oc2ccc(C(=O)N3CCCC3)cc2)CC1	17	3	8	19	0	nt
COc1ccccc1-c1nnc(SCC(=O)NC2CC2)n1C	6	1	1	8	-15	nt
COc1ccc(C(=O)c2coc3ccc(O)c(CN4CCCCC4)c23)cc1	7	0	12	57*	2	59*
C#CCOCCOCCOCCNc1nc(N2CCN(C(=O)[C@H](CCCCN)n3cc([C@@H](N)CC(C)C)nn3)CC2)nc(N2CCN(C(=O)[C@H](Cc3ccc(O)cc3)n3cc([C@@H](N)CC(C)C)nn3)CC2)n1	-4	3	-4	18	-10	nt

Bioassay records: PubChem BioAssay, The Scripps Research Institute Molecular Screening Center
